Source: PubChem BioAssay AID822 (SRMLSC, 2007)
Activity calls are given as the source filed them.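 Rule for the calls: active = half-maximal effective dose for blocking growth of human endothelial cells at most 100 µM; inactive = the rest.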

Assay: HUVEC proliferation inhibition, dose response, cell-based, ATP luminescence (AID 822);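 note: cells exposed to compound for 72 h before the ATP read; 100% = median luminescence of untreated cell-only control wells on each plate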
Settings: HUVEC proliferation, viability ATP luminescence; at 10 µM (top of the series)
In short: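 Test system: HUVEC; Input: 1250 HUVEC cells seeded per well; Doses: 0.039–20 µM, 0.2% DMSO; Evaluation: % viability versus median cell-only wells, EC50 from 4-parameter fit; Medium: EBM plus 2% FBS; Incubation: compound treatment 72 h, 37 °C; Signal: luminescent ATP measurement with CellTiter-Glo reagent; Plate: collagen-coated multiwell plates.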

**Q.** For `COc1cccc(C(=O)Oc2c(CN3CCOCC3)cc(Cl)c3cccnc23)c1`, which viability is on record?
**A.** The viability was 84% (inactive).

Same assay, conditions: HUVEC proliferation, viability ATP luminescence; at 20 µM (top of the series)

**Q.** Which viability does the source give for `CC1=C(C)CS(=O)N(S(=O)(=O)c2ccccc2)C1` (centres undefined) here?
**A.** The viability was 80.3% (inactive).

**Q.** With `Oc1ccc2oc3c(c2c1/C=N/n1cnnc1)CCCC3` as the molecule, how does the viability read?
**A.** Its viability is 88.2% (inactive).

**Q.** Which viability does the source give for `CC1CCCN(c2oc(-c3cccc4ccccc34)nc2C#N)C1` (centres undefined) here?
**A.** The viability was 92.1% (inactive).

**Q.** For `O=C1CC(Sc2nnc(-c3ccccc3O)o2)C(=O)N1c1ccccc1` (centres undefined), which viability is on record?
**A.** Its viability is 93% (inactive).

**Q.** With `CC1CCCC(NC(=O)C2CCN(S(=O)(=O)N3CCC4(CC3)OCCO4)CC2)C1C` (centres undefined) as the molecule, how does the viability read?
**A.** Its viability is 93.2% (inactive).

**Q.** With `c1ccc(CSc2nnc(-c3c[nH]c4ccccc34)o2)cc1` as the molecule, how does the viability read?
**A.** The viability was 85.9% (inactive).

**Q.** With `CC1(C)CC(=O)c2cc(C(=O)NCc3ccco3)c(=O)n(-c3ccc(Cl)cc3)c2C1` as the molecule, how does the viability read?
**A.** Its viability is 97.2% (inactive).

**Q.** With `COc1ccc(OC)c(C(=O)CSc2nnc(-c3ccc(OC)c(OC)c3)o2)c1` as the molecule, how does the viability read?
**A.** Its viability is 86.2% (inactive).

**Q.** With `O=C(Cc1sc(-c2ccccc2Cl)nc1-c1ccccc1)Nc1ccc(F)cc1` as the molecule, how does the viability read?
**A.** The viability was 83.5% (inactive).

**Q.** For `CCC(=O)N1c2ccc(S(=O)(=O)CCC(=O)N3CCn4c3nc3ccccc34)cc2CC1C` (centres undefined), which viability is on record?
**A.** The viability was 84.1% (inactive).

**Q.** Which viability does the source give for `Cc1ccc(-c2nnc(N3CCN(C(=O)CSc4ncn[nH]4)CC3)c3ccccc23)cc1` here?
**A.** The viability was 85.9% (inactive).

**Q.** With `CCn1nc(C(=O)NC2=NCCS2)c2ccccc2c1=O` as the molecule, how does the viability read?
**A.** The viability was 101% (inactive).

**Q.** Which viability does the source give for `O=C(Oc1ccccc1-c1nnco1)c1ccc(Cl)cc1` here?
**A.** Its viability is 105% (inactive).

**Q.** With `CCOC(=O)CNC(=O)C(=O)c1c(O)[nH]c2ccccc12` as the molecule, how does the viability read?
**A.** Its viability is 96.7% (inactive).

**Q.** With `CC1=CC(C)(C)Nc2ccc(OC(=O)CN3C(=O)C4CCCCC4C3=O)cc21` (centres undefined) as the molecule, how does the viability read?
**A.** The viability was 91% (inactive).

**Q.** Which viability does the source give for `COc1ccc(N2C(=O)CC(Sc3nnc(-c4ccccc4)o3)C2=O)cc1` (centres undefined) here?
**A.** Its viability is 95% (inactive).

**Q.** For `C=CCn1c(SCC(=O)NC(=O)NCc2ccco2)nc2sc(CC)cc2c1=O`, which viability is on record?
**A.** Its viability is 86.9% (inactive).

**Q.** With `O=C1CSC(c2ccccn2)N1Cc1cn2ccccc2n1` (centres undefined) as the molecule, how does the viability read?
**A.** The viability was 120% (inactive).

**Q.** With `O=S1(=O)c2ccccc2N=NN1Cc1cc(Cl)cc(Cl)c1` as the molecule, how does the viability read?
**A.** Its viability is 84.9% (inactive).

**Q.** With `Cc1ccc(-n2c(Cc3cccs3)nnc2SCC(=O)Nc2ccc(F)c(F)c2)cc1` as the molecule, how does the viability read?
**A.** Its viability is 82.4% (inactive).

**Q.** With `O=C(COc1nc2ccccc2nc1N1CCOCC1)N1CCc2ccccc21` as the molecule, how does the viability read?
**A.** The viability was 86.1% (inactive).

**Q.** With `COc1ccc(CCC(=O)N2CCN(C3CCCCC3)CC2)cc1` as the molecule, how does the viability read?
**A.** Its viability is 99.8% (inactive).

**Q.** With `CCOc1ccc(OCc2ccc(C(=O)NCC3CCCO3)o2)cc1` (centres undefined) as the molecule, how does the viability read?
**A.** The viability was 116% (inactive).

**Q.** With `COCCn1c(C)cc(C(=O)CSc2nc3ccccc3o2)c1C` as the molecule, how does the viability read?
**A.** The viability was 96.1% (inactive).

**Q.** For `NC(=O)Cc1c[nH]c2cccc(O)c12`, which viability is on record?
**A.** Its viability is 103% (inactive).

**Q.** With `Cn1c(NC(=O)c2cccc(Cn3cc(Cl)cn3)c2)nc2ccccc21` as the molecule, how does the viability read?
**A.** The viability was 83.1% (inactive).

**Q.** Which viability does the source give for `CCn1c(Cc2ccc(OC)cc2)nnc1SCC(=O)Nc1cccc(C(=O)OC)c1` here?
**A.** The viability was 81.8% (inactive).

**Q.** With `C=CCn1c(O)c(C2=c3ccccc3=NC2=O)s/c1=N/c1nccs1` as the molecule, how does the viability read?
**A.** Its viability is 85.2% (inactive).

**Q.** With `CCC(C)(C)n1nnnc1C(c1cc2cc(C)cc(C)c2[nH]c1=O)N1CCN(Cc2ccc3c(c2)OCO3)CC1` (centres undefined) as the molecule, how does the viability read?
**A.** Its viability is 80.5% (inactive).

**Q.** Which viability does the source give for `CC(C)(C)n1cnc2cc(NS(=O)(=O)c3ccccc3)ccc21` here?
**A.** The viability was 105% (inactive).

**Q.** With `Cn1c(SCC(=O)Nc2ccc(N3CCOCC3)cc2)nnc1-c1ccccc1` as the molecule, how does the viability read?
**A.** The viability was 103% (inactive).

**Q.** Which viability does the source give for `Cc1ccc(-n2c(SCC(=O)Nc3nccs3)nc3c(c2=O)SCC3)cc1` here?
**A.** The viability was 100% (inactive).

**Q.** Which viability does the source give for `O=C(CC1SCCNC1=O)Nc1cc(Cl)cc(Cl)c1` (centres undefined) here?
**A.** The viability was 96.6% (inactive).

**Q.** For `CCOc1cc(N2CCOCC2)c(OCC)cc1NC(=O)COc1ncnc2ccc(Br)cc12`, which viability is on record?
**A.** Its viability is 91.2% (inactive).

**Q.** Which viability does the source give for `COc1ccc2[nH]cc(C(=O)CN3CCN(C(=O)c4ccco4)CC3)c2c1` here?
**A.** The viability was 101% (inactive).

**Q.** Which viability does the source give for `CCCN(CCO)Cc1cccc(Br)c1` here?
**A.** The viability was 92.7% (inactive).

**Q.** Which viability does the source give for `Cc1ccc(-n2nnnc2SCC(=O)Nc2ccc3c(c2)COC3=O)cc1C` here?
**A.** Its viability is 91.3% (inactive).

**Q.** For `Cc1ccc(Cn2c(=S)[nH]c3ccc(N4CCOCC4)cc3c2=O)o1`, which viability is on record?
**A.** Its viability is 90.9% (inactive).

**Q.** With `O=C(/C=C/NNC(=O)c1ccccc1)c1ccccc1` as the molecule, how does the viability read?
**A.** Its viability is 109% (inactive).

**Q.** With `Cc1ccc(NC(=O)C(C)N2C(=O)c3ccccc3C2=O)cc1` (centres undefined) as the molecule, how does the viability read?
**A.** Its viability is 90.9% (inactive).

**Q.** With `CC(C(=O)N1CCOCC1)N1C(=O)c2ccccc2C1=O` (centres undefined) as the molecule, how does the viability read?
**A.** Its viability is 105% (inactive).

**Q.** Which viability does the source give for `COc1ccc(NC(=O)CSc2nnc(CNC(=O)COc3ccc(Cl)cc3)o2)c(OC)c1` here?
**A.** The viability was 95.2% (inactive).

**Q.** With `CCn1c(SCC(=O)Nc2cc(C)on2)nc2sc3c(c2c1=O)CCCC3` as the molecule, how does the viability read?
**A.** The viability was 86.3% (inactive).

**Q.** Which viability does the source give for `Cc1cc(C)n(-c2nc(Nc3ccccc3C)nc(-n3nc(C)cc3C)n2)n1` here?
**A.** The viability was 118% (inactive).

**Q.** With `CSc1nncc(=O)[nH]1` as the molecule, how does the viability read?
**A.** The viability was 96.7% (inactive).

**Q.** With `CSc1nnc2n(-c3ccc(C)cc3)c(=O)c3c4c(sc3n12)COC(C(C)C)C4` (centres undefined) as the molecule, how does the viability read?
**A.** The viability was 81.8% (inactive).

**Q.** Which viability does the source give for `COc1ccc(-c2nnc(SCCc3ccccc3)n2N)cc1` here?
**A.** The viability was 108% (inactive).

**Q.** With `COc1ccc2cc3cc(C(=O)NCCc4ccc(OC)c(OC)c4)oc3nc2c1` as the molecule, how does the viability read?
**A.** The viability was 93.3% (inactive).
